# Measurements as given in publication PMC12394898 (Chemical Science, 2025).
# Read-outs that look alike come from different tables or passages of the source.
# Legend:
# MCF-7 = experiment: Cytotoxic activity, crystal violet staining; assay type: cell-based, human; details: read-out: IC50 MCF-7, MCF-7 cells, 96 hours incubation
# A-549 = experiment: Cytotoxic activity, crystal violet staining; assay type: cell-based, human; details: read-out: IC50 A-549, A-549 cells, 72 hours incubation
# HT-29 [1] = experiment: Cytotoxic activity, crystal violet staining; assay type: cell-based, human; details: read-out: IC50 HT-29, HT-29 cells, 72 hours incubation
# A2780 [2] = experiment: Cytotoxicity on ovarian cancer cell line; assay type: cell-based, human; details: read-out: IC50 A2780
# [3] = system: organoids from colon cancer tissues (CRC-PDTO1-4); experiment: Patient-Derived Organoid cytotoxicity assay; assay type: cell-based, human
# In short: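 Patient-derived colorectal cancer tumor organoids (3D model) came from the C.R.O. biobank. Oxaliplatin, the standard treatment, served as positive control. Dose-response IC50 values were obtained per organoid line.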
# HT-29 [4] = details: read-out: average IC50 in HT-29 colon cancer cells; literature value; cited from earlier work
# [5] = system: organoids from HGSOC tissues (HGSOC-PDTO1-4); experiment: Patient-Derived Organoid cytotoxicity assay; assay type: cell-based, human
# In short: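 Patient-derived high-grade serous ovarian cancer tumor organoids (3D model) came from the C.R.O. biobank. Carboplatin, the standard treatment, served as positive control. Dose-response IC50 values were obtained per organoid line.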
# A2780 [6] = details: read-out: average IC50 in A2780 ovarian cancer cells; literature value; cited from earlier work
# Stability in water = assay type: physicochemical; details: 4 mg in DMSO-d6 (0.4 mL) diluted with D2O to 0.5 mL, 48 hours
# [7] = target: T1, recombinant human TrxR (TrxR1) (Homo sapiens, UniProt Q16881); experiment: Thioredoxin reductase inhibition assay; assay type: biochemical
# T1 sequence (Q16881 1-499 isoform Q16881-5): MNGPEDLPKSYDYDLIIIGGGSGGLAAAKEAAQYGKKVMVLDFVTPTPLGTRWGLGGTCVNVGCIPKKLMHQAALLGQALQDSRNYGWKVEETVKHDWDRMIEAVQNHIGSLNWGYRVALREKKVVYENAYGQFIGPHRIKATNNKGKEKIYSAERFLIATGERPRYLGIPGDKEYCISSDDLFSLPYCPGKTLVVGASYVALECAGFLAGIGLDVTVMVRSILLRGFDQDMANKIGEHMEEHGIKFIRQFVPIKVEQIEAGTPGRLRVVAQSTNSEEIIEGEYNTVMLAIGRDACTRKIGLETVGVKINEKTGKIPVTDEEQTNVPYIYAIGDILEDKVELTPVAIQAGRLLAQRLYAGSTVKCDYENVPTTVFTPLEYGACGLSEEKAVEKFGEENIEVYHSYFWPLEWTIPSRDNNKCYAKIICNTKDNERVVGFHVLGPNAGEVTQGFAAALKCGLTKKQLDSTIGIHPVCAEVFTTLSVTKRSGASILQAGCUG
# [8] = read-out: IC50 CRC-PDTO1, organoid CRC-PDTO1, 96 hours of treatment
# [9] = read-out: IC50 CRC-PDTO2, organoid CRC-PDTO2, 96 hours of treatment
# [10] = read-out: IC50 CRC-PDTO3, organoid CRC-PDTO3, 96 hours of treatment
# [11] = read-out: IC50 CRC-PDTO4, organoid CRC-PDTO4, 96 hours of treatment
# [12] = read-out: IC50 HGSOC-PDTO1, organoid HGSOC-PDTO1, 96 hours of treatment
# [13] = read-out: IC50 HGSOC-PDTO2, organoid HGSOC-PDTO2, 96 hours of treatment
# [14] = read-out: IC50 HGSOC-PDTO3, organoid HGSOC-PDTO3, 96 hours of treatment
# [15] = read-out: IC50 HGSOC-PDTO4, organoid HGSOC-PDTO4, 96 hours of treatment
# [16] = 50 μM for 96 hours, compared to non-treated controls
Compound,IC50 (MCF-7) [µM],IC50 (A-549) [µM],IC50 (HT-29 [1]) [µM],other results
"CC(C)c1cccc(C(C)C)c1N1CCN(c2c(C(C)C)cccc2C(C)C)[C]1=[Au][Se]c1ccccc1 [1b, [Au(SIPr)Se(C6H5)]]",> 100,> 100,> 100,
[Au(MeIMes)Se(C6H5)] [1h],3.4 ± 0.6,4 ± 0.5,4 ± 1,
"Cc1cc(C)c(N2CCN(c3c(C)cc(C)cc3C)[C]2=[Au][Se]c2ccccc2)c(C)c1 [1k, [Au(SIMes)Se(C6H5)]]",4.4 ± 0.1,6.3 ± 0.6,9.9 ± 0.3,
"N.N.[Cl][Pt][Cl] [Cisplatin, reference compound]",5.3 ± 0.8,3 ± 0.4,7 ± 0.5,IC50 (A2780 [2]): 1 µM
"O=C1[O][Pt]2([NH][C@@H]3CCCC[C@H]3[NH]2)[O]C1=O [Oxaliplatin, reference compound]",,,,"IC50 [3, 8]: 1.4 ± 0.9 µM; IC50 [3, 9]: 4 ± 1 µM; IC50 [3, 10]: > 100 µM; IC50 [3, 11]: > 100 µM; IC50 (HT-29 [4]): 7 µM"
"CC(C)c1cccc(C(C)C)c1-n1ccn(-c2c(C(C)C)cccc2C(C)C)[c]1=[Ag][Se]c1ccccc1 [1q, [Ag(IPr)Se(C6H5)]]",0.9 ± 0.2,0.8 ± 0.1,1.2 ± 0.3,
"CC(C)c1cccc(C(C)C)c1-n1ccn(-c2c(C(C)C)cccc2C(C)C)[c]1=[Cu][Se]c1ccccc1 [1p, [Cu(IPr)Se(C6H5)]]",0.4 ± 0.3,0.7 ± 0.1,1 ± 0.3,
"Cc1c(C)n(-c2c(C(C)C)cccc2C(C)C)[c](=[Au][Se]c2ccccc2)n1-c1c(C(C)C)cccc1C(C)C [1d, [Au(IPr^Me)Se(C6H5)]]",6.1 ± 0.3,> 100,> 100,
"CCC(CC)c1cccc(C(CC)CC)c1-n1ccn(-c2c(C(CC)CC)cccc2C(CC)CC)[c]1=[Au][Se]c1ccccc1 [1l, [Au(IPent)Se(C6H5)]]",> 100,> 100,> 100,
[Au(ImPyIPr)Se(C6H5)] [1i],4.3 ± 0.4,5.97 ± 0.08,12.6 ± 0.8,
"N.N.O=C([O-])C1(C(=O)[O-])CCC1.[Pt+2] [Carboplatin, reference compound]",,,,"IC50 [5, 12]: 3.5 ± 0.7 µM; IC50 [5, 13]: 3 ± 1 µM; IC50 [5, 14]: > 100 µM; IC50 [5, 15]: > 100 µM; IC50 (A2780 [6]): 8 µM"
[Au(PPh3)Se(C6H5)] [1o],1.7 ± 0.08,2.9 ± 0.4,2.8 ± 0.2,
"CC(=O)OC[C@H]1O[C@@H]([S-])[C@H](OC(C)=O)[C@@H](OC(C)=O)[C@@H]1OC(C)=O.CCP(CC)CC.[Au+] [Auranofin, reference compound]",1.5 ± 0.2,3.7 ± 0.4,4.9 ± 0.5,
"Cc1cc(C(c2ccccc2)c2ccccc2)c(-n2ccn(-c3c(C(c4ccccc4)c4ccccc4)cc(C)cc3C(c3ccccc3)c3ccccc3)[c]2=[Au][Se]c2ccccc2)c(C(c2ccccc2)c2ccccc2)c1 [1c, [Au(IPr*)Se(C6H5)]]",> 100,> 100,> 100,
"CC(C)c1cccc(C(C)C)c1-n1ccn(-c2c(C(C)C)cccc2C(C)C)[c]1=[Au][Se]c1ccccc1 [1a, [Au(IPr)Se(C6H5)]]",3.6 ± 0.5,4.5 ± 0.9,3.1 ± 0.5,stability in water (Stability in water): No change; inhibition of the enzyme (TrxR1) ([7]; highest applied dosage of 100 μM): did not show any inhibition
[Au(MonoIPent)Se(C6H5)] [1m],0.27 ± 0.04,0.27 ± 0.03,0.35 ± 0.05,"stability in water (Stability in water): No change; brightfield appearance of CRC PDTOs after treatment [3, 16]: visible reductions in organoid size, density, and structural integrity; IC50 [3, 8]: 13 ± 9 µM; IC50 [3, 9]: 6 ± 2 µM; IC50 [3, 10]: 3.4 ± 0.5 µM; IC50 [3, 11]: 9 ± 5 µM; brightfield appearance of HGSOC PDTOs after treatment [5, 16]: visible reductions in organoid size, density, and structural integrity; IC50 [5, 12]: 17 ± 8 µM; IC50 [5, 13]: 4 ± 2 µM; IC50 [5, 14]: 6 ± 2 µM; IC50 [5, 15]: 7 ± 5 µM; IC50 (A2780 [2]): 0.4 ± 0.1 µM; IC50 ([7]; read-out: TrxR inhibition average IC50, recombinant human TrxR, 75 min at 37 °C): 0.18 ± 0.05 µM"
[Au(BzIPr)Se(C6H5)] [1f],1.9 ± 0.4,0.32 ± 0.04,1.08 ± 0.05,
[Au(MeIPr)Se(C6H5)] [1g],2.4 ± 0.5,1.5 ± 0.3,2.2 ± 0.5,
[Au(IPr)Se(C6H4CF3)] [2a],48 ± 5,55 ± 10,88 ± 8,
